Results as given in ChEMBL document CHEMBL1143027, “An efficient synthesis of 3-fluoro-5-thio-xylofuranosyl nucleosides of thymine, uracil, and 5-fluorouracil as potential antitumor or/and antiviral agents” (Bioorg Med Chem, 2007).
Several values for one entry are separate records, joined by “and”; a condition that tells them apart may be missing. Identical values can stand only once.

Experiments:
[1] = system: Rotavirus; assay: Antiviral activity against rotavirus RF in human Caco-2 cells after neutralization of virus in solution pre-incubated with compound for 12 hrs before infection; format: functional, organism-based
How it was run: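 Rotavirus RF (grown on Caco-2 with trypsin, 1.5 TCID50/mL, 100 µL per well) pre-incubated 12 h with 3-fold compound dilutions (initial 0.5 mg/mL) in trypsin-containing DMEM, then added to Caco-2 monolayers at 37 °C, 5% CO2. Infected treated wells (n=6) compared with virus-only wells (n=6). IC50 read from the concentration–effect curve.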

[2] = Selectivity index, Ratio of CC50 for human Caco-2 cells to IC50 for rotavirus RF in human Caco2 cells after neutralization of virus in solution before infection; format: functional
How it was run: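 Ratio of Caco-2 CC50 (72 h crystal violet assay) to rotavirus IC50 from the 12 h pre-attachment neutralization assay.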

[3] = system: Rotavirus; assay: Antiviral activity against rotavirus RF infected human Caco-2 cells following viral attachment after 72 hrs; format: functional, organism-based; conditions: Caco-2, 72 h
How it was run: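 Washed Caco-2 monolayers exposed to rotavirus RF (1.5 TCID50/mL) for 1 h at 37 °C, 5% CO2 to allow attachment. Unbound virus washed off with plain DMEM, then 3-fold compound dilutions (initial 0.5 mg/mL) added at once. Infected wells (n=6) compared with virus-only controls (n=6). IC50 read from the curve.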

[4] = Selectivity index, Ratio of CC50 for human Caco-2 cells to IC50 for rotavirus RF infected human Caco2 cells after viral attachment; format: functional
How it was run: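 Ratio of Caco-2 CC50 (72 h crystal violet assay) to rotavirus IC50 from the post-attachment infectivity assay.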

[5] = Cytotoxicity against human H4 cells after 72 hrs; format: cell-based
How it was run: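 H4 human fetal small intestine cells grown in DMEM with 5% fetal calf serum and L-glutamine (2 mmol/L). Cells were exposed to 3-fold serial dilutions starting at 0.5 mg/mL (DMSO stock, final DMSO <0.1%) at 37 °C for 72 h. Treated (n = 2) vs control (n = 24) wells; CC50 from concentration–effect curve.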

[6] = system: Caco-2; assay: Cytotoxicity against human Caco-2 cells after 72 hrs; format: functional; conditions: Caco-2, 72 h
How it was run: (§1)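 Cells grown in DMEM with 5% FCS and L-glutamine, then seeded in 96-well plates. Treated with 3-fold serial dilutions (initial 0.5 mg/mL; DMSO stocks, final DMSO <0.1%) for 72 h at 37 °C. Treated wells (n=2) compared with controls (n=24). CC50 read from the concentration–effect curve.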

[7] = Cytotoxicity against human skin melanoma cells after 72 hrs; format: functional; conditions: Melanoma cell; how it was run: as §1
[8] = system: MCF7; assay: Cytotoxicity against human MCF7 cells after 72 hrs; format: functional; conditions: MCF7, 72 h; how it was run: as §1
[9] = system: H4; assay: Selectivity index, Ratio of CC50 for human H4 cells to CC50 for human Caco-2 cells; format: functional
How it was run: (§2)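 Tumor selectivity index: CC50 on normal fetal intestinal H4 cells divided by CC50 on the named tumor line, both from the 72 h crystal violet cytotoxicity assay.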

[10] = system: H4; assay: Selectivity index, Ratio of CC50 for human H4 cells to CC50 for human skin melanoma cells; format: functional; how it was run: as §2
[11] = system: MCF7; assay: Selectivity index, Ratio of CC50 for human H4 cells to CC50 for human MCF7 cells; format: functional; how it was run: as §2
[12] = system: Caco-2; assay: Growth inhibition of human Caco-2 cells after 10 days; format: functional, cell-based; conditions: Caco-2, 240 h
How it was run: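 Caco-2 cells seeded at 10 cells/well in DMEM/10% FBS with 3-fold compound dilutions (initial 0.5 mg/mL), six wells per series. Incubated 10 days at 37 °C in a humidified incubator, then colonies counted. Colony number in treated wells (n=2) compared with controls (n=24). IC50 read from the concentration–effect curve.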

Row | SMILES | IC50 [1] | Ratio CC50/IC50 [2] | IC50 [3] | Ratio CC50/IC50 [4] | CC50 at 72 h [5] [µM] | CC50 [6] [µM] | CC50 [7] [µM] | CC50 [8] [µM] | Selectivity index [9] | Selectivity index [10] | Selectivity index [11] | IC50 [12] [µM]
1 | CC(=O)O[C@@H]1[C@@H](F)[C@@H](CSC(C)=O)O[C@H]1n1cc(C)c(=O)[nH]c1=O | 2 µg/mL and 5.55 µM | 10 | 16.6 µM and 6 µg/mL | 3.33 | 139 | 55.5 | 278 | 278 | 2.5 | 0.5 | 0.5 | 1.9
2 | CC(=O)O[C@@H]1[C@@H](F)[C@@H](CSC(C)=O)O[C@H]1n1cc(F)c(=O)[nH]c1=O | 6 µg/mL and 16.5 µM | 3.33 | 16.5 µM and 6 µg/mL | 3.33 | 1370 | 54.9 | 16.5 | 1370 | 25 | 83.2 | 1 | 16.5
3 | CC(=O)O[C@@H]1[C@@H](F)[C@@H](CSC(C)=O)O[C@H]1n1ccc(=O)[nH]c1=O | 6 µg/mL and 17.3 µM | 3.33 | 17.3 µM and 6 µg/mL | 3.33 | 1440 | 57.8 | 17.3 | 289 | 25 | 83.5 | 5 | 5.8
4 | O=c1[nH]cc(F)c(=O)[nH]1 [FLUOROURACIL] | – | – | – | – | 3840 | 384 | 46.1 | 769 | 10 | 83.4 | 5 | 1.5
5 | Cc1cn([C@H]2C[C@H](N=[N+]=[N-])[C@@H](CO)O2)c(=O)[nH]c1=O [ZIDOVUDINE] | 20 µg/mL and 74.8 µM | 0.75 | 22.4 µM and 6 µg/mL | 2.5 | – | – | – | – | – | – | – | –
